Key:
Histamine H4 receptor [1] = biological target: T1, Histamine H4 receptor (Homo sapiens, UniProt Q9H3N8); assay: Activity at human recombinant GAIP-fused histamine H4 receptor expressed in Sf9 cells coexpressing Galphai, Gbeta1gamma2 by steady-state GTPase activity assay
Method in brief: (§1)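 Steady-state GTPase activity was measured in Sf9 insect cell membranes. hH1R was co-expressed with RGS4; hH3R with Galphai2, Gbeta1gamma2 and RGS4; and hH4R-GAIP fusion protein with Galphai2 and Gbeta1gamma2. Agonist pEC50 or antagonist pKB was determined. Values are means of two to three experiments, each in duplicate.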

Histamine H2 receptor [2] = biological target: T2, Histamine H2 receptor (Homo sapiens, UniProt P25021); assay: Agonist activity at GsalphaS-fused human histamine H2 receptor expressed in Sf9 cells by steady-state GTPase assay
Histamine H1 receptor [3] = biological target: T3, Histamine H1 receptor (Homo sapiens, UniProt P35367); assay: Activity at human recombinant histamine H1 receptor expressed in Sf9 cells coexpressing RGS4 by steady-state GTPase activity assay; method in brief: as §1
Histamine H2 receptor [4] = biological target: T4, Histamine H2 receptor (Cavia porcellus, UniProt P47747); assay: Agonist activity at GsalphaS-fused guinea pig histamine H2 receptor expressed in Sf9 cells by steady-state GTPase assay
Histamine H2 receptor [5] = biological target: T4, Histamine H2 receptor; assay: Agonist activity at histamine H2 receptor in spontaneously beating guinea pig atrium; type: functional, tissue-based, Cardiac atrium
Histamine H4 receptor [6] = biological target: T1, Histamine H4 receptor; assay: Activity at human recombinant GAIP-fused histamine H4 receptor expressed in Sf9 cells coexpressing Galphai, Gbeta1gamma2 by steady-state GTPase activity assay relative to histamine
Method in brief: as §1, with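 “determined. […]” for “determined.”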

Histamine H1 receptor [7] = biological target: T3, Histamine H1 receptor; assay: Activity at human recombinant histamine H1 receptor expressed in Sf9 cells coexpressing RGS4 by steady-state GTPase activity assay relative to histamine
Method in brief: as §1, with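 “determined. […]” for “determined.”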

Histamine H2 receptor [8] = biological target: T2, Histamine H2 receptor; assay: Agonist activity at GsalphaS-fused human histamine H2 receptor expressed in Sf9 cells by steady-state GTPase assay relative to histamine
[9] = biological target: Histamine H2 receptor (Cavia porcellus) (UniProt P47747); assay: Agonist activity at histamine H2 receptor in spontaneously beating guinea pig atrium assessed as increase in heart rate as relative to histamine; type: functional, tissue-based; details: Cardiac atrium
[10] = biological target: Histamine H2 receptor (Cavia porcellus) (UniProt P47747); assay: Agonist activity at GsalphaS-fused guinea pig histamine H2 receptor expressed in Sf9 cells by steady-state GTPase assay relative to histamine
Histamine H2 receptor [11] = biological target: T2, Histamine H2 receptor; assay: Selectivity ratio of EC50 for human histamine H2 to EC50 for guinea pig histamine H2 receptor

Sequence of Histamine H2 receptor (Cavia porcellus) (P47747 whole entry, the tested form may be a part): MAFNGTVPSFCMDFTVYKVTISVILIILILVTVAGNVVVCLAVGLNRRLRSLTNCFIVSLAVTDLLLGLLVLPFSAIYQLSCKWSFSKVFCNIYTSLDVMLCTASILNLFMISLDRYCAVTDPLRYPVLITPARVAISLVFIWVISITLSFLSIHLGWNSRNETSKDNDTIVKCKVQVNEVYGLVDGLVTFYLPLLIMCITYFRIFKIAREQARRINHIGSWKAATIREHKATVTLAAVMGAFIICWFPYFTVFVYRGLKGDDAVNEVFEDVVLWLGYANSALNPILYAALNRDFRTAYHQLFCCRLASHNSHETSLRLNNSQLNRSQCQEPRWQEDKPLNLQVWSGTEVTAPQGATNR
T4 sequence (P47747 whole entry, the tested form may be a part): as above
T1 sequence (Q9H3N8 whole entry, the tested form may be a part): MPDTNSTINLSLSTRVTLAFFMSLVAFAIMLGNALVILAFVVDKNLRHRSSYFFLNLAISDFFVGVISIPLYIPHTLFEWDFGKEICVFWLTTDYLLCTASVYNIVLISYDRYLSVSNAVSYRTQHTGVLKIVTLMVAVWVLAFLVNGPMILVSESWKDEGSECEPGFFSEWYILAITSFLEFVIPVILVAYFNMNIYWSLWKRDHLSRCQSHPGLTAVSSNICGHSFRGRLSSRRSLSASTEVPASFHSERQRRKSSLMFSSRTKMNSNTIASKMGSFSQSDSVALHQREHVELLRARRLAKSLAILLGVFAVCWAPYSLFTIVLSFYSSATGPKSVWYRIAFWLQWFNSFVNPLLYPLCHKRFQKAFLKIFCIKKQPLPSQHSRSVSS
T3 sequence (P35367 whole entry, the tested form may be a part): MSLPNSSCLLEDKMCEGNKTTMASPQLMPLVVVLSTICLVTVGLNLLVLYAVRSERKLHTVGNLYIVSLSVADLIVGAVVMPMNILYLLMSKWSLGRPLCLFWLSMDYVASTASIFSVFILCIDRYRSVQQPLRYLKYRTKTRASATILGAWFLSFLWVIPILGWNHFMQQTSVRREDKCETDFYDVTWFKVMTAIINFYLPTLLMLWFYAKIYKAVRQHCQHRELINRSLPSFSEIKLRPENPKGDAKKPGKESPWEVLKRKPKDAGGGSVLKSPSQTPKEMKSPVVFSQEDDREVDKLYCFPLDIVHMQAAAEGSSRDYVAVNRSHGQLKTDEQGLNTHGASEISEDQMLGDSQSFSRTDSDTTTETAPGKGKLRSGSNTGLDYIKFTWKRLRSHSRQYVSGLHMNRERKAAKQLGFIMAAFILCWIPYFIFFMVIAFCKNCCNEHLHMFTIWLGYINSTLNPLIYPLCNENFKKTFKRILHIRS
T2 sequence (P25021 whole entry, the tested form may be a part): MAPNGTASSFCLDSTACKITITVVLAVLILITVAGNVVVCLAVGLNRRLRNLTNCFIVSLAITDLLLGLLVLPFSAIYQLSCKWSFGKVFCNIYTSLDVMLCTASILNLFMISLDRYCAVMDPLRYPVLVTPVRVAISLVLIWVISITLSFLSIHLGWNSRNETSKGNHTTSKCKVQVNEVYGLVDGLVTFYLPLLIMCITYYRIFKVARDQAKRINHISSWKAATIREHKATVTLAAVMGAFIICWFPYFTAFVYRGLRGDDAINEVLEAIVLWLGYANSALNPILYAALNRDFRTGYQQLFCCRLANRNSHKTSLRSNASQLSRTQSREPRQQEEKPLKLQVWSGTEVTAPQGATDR

Structure (SMILES) | EC50 (Histamine H4 receptor [1]) | EC50 (Histamine H2 receptor [2]) | EC50 (Histamine H1 receptor [3]) | EC50 (Histamine H2 receptor [4]) | EC50 (Histamine H2 receptor [5]) | Emax (Histamine H4 receptor [6]) | Emax (Histamine H1 receptor [7]) | Emax (Histamine H2 receptor [8]) | Emax [9] | Emax [10] | Ratio EC50 (Histamine H2 receptor [11])
C[C@H](CC(=O)NC(N)=NCCCc1cnc[nH]1)c1ccccc1 | 22.9 nM | 120 nM | 6170 nM | 75.9 nM | 93.3 nM |  |  |  |  |  | 
Cc1nc(N)sc1CCCN=C(N)NC(=O)C[C@H](C)C1CCCCC1 |  | 28.8 nM |  | 14.1 nM | 91.2 nM |  |  |  |  |  | 
C[C@H](CC(=O)NC(N)=NCCCc1cnc[nH]1)C1CCCCC1 | 8.32 nM | 18.6 nM | 89.1 nM | 19.1 nM | 102 nM |  |  |  |  |  | 
NCCc1c[nH]cn1 [HISTAMINE] |  |  |  |  |  | 100% | 100% | 100% | 100% | 100% | 
Cc1nc(N)sc1CCCN=C(N)NC(=O)C[C@@H](C)C1CCCCC1 |  | 20.4 nM |  | 13.2 nM | 57.5 nM |  |  |  |  |  | 
Cc1nc(N)sc1CCCNC(=N)NC(=O)C[C@H](C)C1CCCCC1 |  |  |  |  |  |  |  | 71% | 78% | 90% | 2.05
Cc1nc(N)sc1CCCNC(=N)NC(=O)C[C@@H](C)c1ccccc1 |  |  |  |  |  |  |  | 65% | 73% | 86% | 3.14
Cc1nc(N)sc1CCCN=C(N)NC(=O)C[C@@H](C)c1ccccc1 |  | 53.7 nM |  | 17 nM | 102 nM |  |  |  |  |  | 
Cc1nc(N)sc1CCCNC(=N)NC(=O)CC(C)c1ccccc1 (racemic) |  | 50.1 nM |  | 22.4 nM | 49 nM |  |  | 82% | 89% | 98% | 2.22
Cc1nc(N)sc1CCCNC(=N)NC(=O)CC(C)C1CCCCC1 (racemic) |  | 9.33 nM |  | 7.59 nM | 69.2 nM |  |  | 56% | 74% | 82% | 1.24
Cc1nc(N)sc1CCCNC(=N)NC(=O)C[C@H](C)c1ccccc1 |  | 28.2 nM |  | 7.76 nM | 39.8 nM |  |  | 87% | 87% | 99% | 3.6
C[C@@H](CC(=O)NC(N)=NCCCc1cnc[nH]1)c1ccccc1 | 2.63 nM | 79.4 nM | 832 nM | 24 nM | 25.1 nM |  |  |  |  |  | 
C[C@@H](CC(=O)NC(N)=NCCCc1cnc[nH]1)C1CCCCC1 | 4.57 nM | 6.46 nM | 66.1 nM | 7.76 nM | 33.1 nM |  |  |  |  |  | 
Cc1nc(N)sc1CCCNC(=N)NC(=O)C[C@@H](C)C1CCCCC1 |  |  |  |  |  |  |  | 62% | 80% | 80% | 1.53
C[C@@H](CC(=O)NC(=N)NCCCc1c[nH]cn1)c1ccccc1 |  |  |  |  |  | 82% | 53% | 107% | 102% | 119% | 3.32
C[C@H](CC(=O)NC(=N)NCCCc1c[nH]cn1)C1CCCCC1 |  |  |  |  |  | 57% | 41% | 85% | 82% | 90% | 0.98
C[C@H](CC(=O)NC(=N)NCCCc1c[nH]cn1)c1ccccc1 |  |  |  |  |  | 85% | 34% | 101% | 93% | 101% | 1.58
C[C@@H](CC(=O)NC(=N)NCCCc1c[nH]cn1)C1CCCCC1 |  |  |  |  |  | 59% | 51% | 99% | 103% | 93% | 0.84
